An excerpt weighted towards active compounds, which were near 2.7% of everything screened.
PAFAH1B3 inh: PAFAH1B3 (human) inhibition; Q15102; recombinant PAFAH1B3, FP-rhodamine probe, fluorescence polarization; inhibition, % at 3.39 µM; 0.28% of 340,000 active; AID 492972;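 active means inhibition above the screen-wide average of all tested compounds plus 3 SD, cut at about 25% in these data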;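 further: 0% = enzyme with DMSO only and 100% = wells lacking PAFAH1B3 protein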
PAFAH2 inh: PAFAH2 (human) inhibition. Q99487. recombinant PAFAH2, FP-rhodamine activity probe, fluorescence polarization. inhibition, % at 3.39 µM. 0.99% of 340,000 active. AID 492956;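 active means inhibition above the mean over all tested compounds plus 3 SD, cut at about 30% in these data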;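 further: inhibitors block probe labeling of enzyme so polarization drops; 0% = enzyme with DMSO and 100% = wells lacking PAFAH2 protein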
PAFAH1B2 FP inh: PAFAH1B2 (human) inhibition; recombinant PAFAH1B2, FP-rhodamine activity probe, fluorescence polarization; inhibition, % at 3.39 µM; 1.2% of 340,000 active; AID 492953;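 active means inhibition above the mean of all tested compounds plus 3 SD, cut at about 24% in these data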;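 further: 0% = enzyme with DMSO and 100% = wells lacking PAFAH1B2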
Target sequence (P68402 whole entry, looked up): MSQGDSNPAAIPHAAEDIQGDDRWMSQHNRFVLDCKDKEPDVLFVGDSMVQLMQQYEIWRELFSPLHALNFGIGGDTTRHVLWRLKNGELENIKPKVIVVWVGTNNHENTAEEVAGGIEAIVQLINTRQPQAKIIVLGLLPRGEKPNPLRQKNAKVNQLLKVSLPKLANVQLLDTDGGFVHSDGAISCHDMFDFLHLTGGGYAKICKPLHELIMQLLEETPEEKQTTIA
pPAFAH FP inh: inhibitors of human plasma PAF acetylhydrolase (pPAFAH); recombinant pPAFAH, FP-rhodamine probe fluorescence polarization; 1.5% of 330,000 active; inhibition, % at 3.39 µM; AID 463082; Q13093;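 active means inhibition above the mean inhibition across the screen plus 3 SD, cut at about 25% in these data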;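 further: inhibitors block binding of the rhodamine activity-based probe so polarization drops; 0% = enzyme with DMSO and 100% = wells lacking pPAFAH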
ASAP1 GAP inh: inhibitors of human ASAP1 ArfGAP activity. 0.19% of 360,000 active. inhibition, % at 16.5 µM. AID 624377. ASAP1-stimulated ARF1 GTP hydrolysis, GDP FP detection; in the data active means inhibition above about 25%;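 further: 0% = vehicle with enzyme and substrate and 100% = no enzyme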
ARFGAP1 inhibitor: rat ARFGAP1 inhibition; Arfgap1-stimulated ARF1 GTP hydrolysis, GDP FP detection; 0.26% of 360,000 active; inhibition, % at 16.5 µM; Q62848; AID 651572;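 active means inhibition above a per-plate limit, mean inhibition of low control wells plus 3 SD, cut at about 25% in these data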;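 further: 0% = DMSO wells with enzyme and 100% = wells lacking Arfgap1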
Target sequence (Q62848 1-136 limits assumed): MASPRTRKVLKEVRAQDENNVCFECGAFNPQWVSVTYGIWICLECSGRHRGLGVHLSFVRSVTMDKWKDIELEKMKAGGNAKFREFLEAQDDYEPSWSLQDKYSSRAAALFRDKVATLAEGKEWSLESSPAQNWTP
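System: truncated rat Arfgap1 GAP domain / Benchmarks: high control wells lacking Arfgap1, low control full reaction with DMSO / Times: compound-enzyme preincubation 20 min, reaction 120 min, detection 60 min, 25 °C / Repeats: one replicate per compound / Also added: human ARF1(Δ1-17)-GTP substrate / Measured by: Tracer-displacement fluorescence polarization with EDTA stop, 620/688 nm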
ARFGAP1 inh conf: confirmation of rat ARFGAP1 inhibitors. shares compounds with ARFGAP1 inhibitor. ARFGAP1-stimulated ARF1 GTP hydrolysis, GDP tracer FP. inhibition, % at 16.5 µM. 30% of 890 active. AID 651608;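 active means average inhibition over triplicates above the hit cutoff set in the earlier primary screen, cut at about 25% in these data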;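 further: 0% = Arfgap1 plus ARF1-GTP with DMSO and 100% = wells lacking Arfgap1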
The depositor's hits bear a star; . = not tested or not shown.

SMILES | PAFAH1B3 inh | PAFAH2 inh | PAFAH1B2 FP inh | pPAFAH FP inh | ASAP1 GAP inh | ARFGAP1 inhibitor | ARFGAP1 inh conf
CN1CCN(C(=O)CSc2nc3ccc(NC(=O)c4ccccc4F)cc3s2)CC1 | 8.7 | -5.9 | 4.1 | 1.1 | -6.6 | 17.8 | .
COC(=O)N/N=C/c1ccc(-c2cccc(Cl)c2)o1 | -3.8 | -1.9 | 0.4 | 2.9 | 4.9 | 0.1 | .
CC(CNC(=O)[C@H]1O[C@@H](n2cnc3c(=O)[nH]c(N)nc32)[C@H](O)[C@@H]1O)c1ccccc1 (stereo partly drawn) | . | . | . | . | -7.9 | -1.1 | .
CCNC(=O)NC(=O)C(C)Sc1nc2cc(C(=O)OC)ccc2c(=O)n1-c1ccccc1 (stereo not drawn) | 3.0 | -2.2 | 3.7 | 0.0 | -1.4 | 26.6* | 5.9
COc1ccc(N/N=C(/C#N)S(=O)(=O)c2nsc(C)c2C#N)cc1 | 5.3 | 6.7 | 3.2 | 8.6 | -6.6 | 28.0* | 1.2
COc1cc(CN2CCNC(=O)C2CC(=O)N(C)CCN2CCOCC2)cc(OC)c1 (stereo not drawn) | -2.2 | -1.4 | -2.7 | . | 10.1 | 28.4* | -7.2
O=C(O)c1ccc(/C=N/Nc2ccc(C(F)(F)F)cn2)cc1 | 4.7 | 5.8 | -1.7 | . | -16.7 | -1.9 | .
COc1cc(/C=N/Nc2nc3ccccc3s2)ccc1OC(=O)c1ccccc1F | 19.1 | -16.2 | 6.9 | 5.1 | -1.3 | 25.4* | 17.9
Cc1ccc2sc(-c3ccc(NC(=O)c4cc(-n5cnnc5)ccc4Cl)cc3)nc2c1 | -27.4 | -26.7 | -12.8 | -5.4 | 14.7 | 27.7* | 17.8
CCN(CC)CCNC(=O)c1ccc(NC(=O)c2cn(-c3ccccc3)nc2-c2cccs2)cc1 | -16.8 | -10.7 | -11.5 | -21.0 | 13.9 | 39.0* | 55.9*
CCCC(=O)Nc1nc(C)c(-c2csc(Nc3ccccc3OC)n2)s1 | 11.5 | 1.8 | 3.0 | 21.8 | 7.6 | 1.9 | .
CN(C)c1ccc(NC(=O)CSc2nc(N)c(C(=O)Nc3ccc(N(C)C)cc3)s2)cc1 | 8.7 | 2.9 | -1.6 | 8.4 | 8.8 | 25.4* | 4.5
COc1cc(/C=N/Nc2ccc(S(N)(=O)=O)cc2[N+](=O)[O-])cc(OC)c1O | 10.2 | 5.8 | 0.4 | 12.0 | 2.6 | -3.1 | .
COC(=O)c1nnn(-c2cccc(Cl)c2)c1C(=O)OC | 1.9 | 3.5 | 4.0 | 6.4 | -1.2 | 25.4* | 4.5
Cc1ccc(C)c(NC(=O)COC(=O)c2ccc(S(=O)(=O)N3CCCCC3)cc2)c1 | 4.8 | 2.5 | 0.5 | -5.2 | 2.9 | -8.2 | .
Cc1ccccc1C(=O)N1CCC(C(=O)N(CC(C)C)c2c(N)n(Cc3ccccc3)c(=O)[nH]c2=O)CC1 | 4.3 | 5.1 | 4.6 | 2.9 | -15.3 | 3.9 | .
Nc1nc2c(ncn2[C@@H]2O[C@H](CNS(=O)(=O)C3CC3)[C@@H](O)[C@H]2O)c(=O)[nH]1 | . | . | . | . | -5.5 | -7.5 | .
COCCNCc1nc2sc(C)c(-c3ccccc3)c2c(=O)[nH]1 | 7.3 | 1.3 | 4.0 | -1.6 | -2.5 | 28.4* | 1.3
Cc1ccc([N+](=O)[O-])cc1Nc1nc(N2CCCC2)nc(N2CCCC2)n1 | 0.6 | 3.1 | -2.5 | -5.5 | -2.7 | 16.1 | .
Cc1ccccc1OCC(=O)Nc1sc(C(=O)Nc2cccc(C)c2C)c(C)c1C#N | 1.8 | -8.9 | -1.2 | 1.2 | . | . | .
CC[C@]12c3[nH]c4cc(CCC(=O)N(C)C)ccc4c3CCN1C(=O)[C@@H](CC(=O)NCCN1CCOCC1)C[C@@H]2C(=O)N1CCN(C(=O)C2CC2)CC1 | 2.9 | 2.9 | 3.0 | 4.9 | -0.3 | -0.3 | .
CCCCCCCCN1C(=O)[C@@H](CC(=O)N2CCCC2)C[C@@]2(C(=O)OC)C1=C[C@H](C(C)(C)C)O[C@@H]2C | . | . | . | . | -5.6 | -15.2 | .
CN(C)S(=O)(=O)c1ccc(Cl)c(NC(=O)COC(=O)/C=C/c2ccc3ccccc3n2)c1 | 5.6 | -1.2 | -4.9 | -0.8 | 12.7 | -13.6 | .
COc1ccc(NC(C)=O)c([N+](=O)[O-])c1[N+](=O)[O-] | 5.0 | 3.9 | -1.8 | . | 9.4 | 6.1 | .
CCS(=O)(=O)C(=C1NCCO1)S(=O)(=O)CC | 9.3 | -2.2 | -2.8 | 4.7 | -1.1 | 24.8* | -3.7
CC(Oc1cc2oc(=O)c3c(c2cc1Cl)CCC3)C(=O)NCCN1CCOCC1 (stereo not drawn) | 8.1 | 3.8 | 3.2 | 1.7 | -1.2 | -6.6 | .
Cc1ccc(C(=O)NCCCNc2ccc(C(F)(F)F)cc2[N+](=O)[O-])cc1 | 7.9 | -0.4 | 14.0 | 7.6 | -10.6 | 24.6* | 3.5

From PubChem
